This note sets out measurements from ChEMBL document CHEMBL1141334, “Mirabamides A-D, depsipeptides from the sponge Siliquariaspongia mirabilis that inhibit HIV-1 fusion” (J Nat Prod, 2007).

pIC50: −log10 of the molar value. The source made the active and inactive calls. No cut-off for these calls is given here. *1 amine or outer side, *2 acyl side, *3 side chain or, on linkers, in order; H or OH if unused. Where a SMILES comes first, the peptide text is derived from it. Bridges are numbered along the chain shown (N, C = ends). [ ]: non-standard residue; d: D form. The star is where a group is joined. dLeu(3R-OH) = CC(C)[C@@H](O[*:3])[C@@H](N[*:1])C(=O)[*:2]; Gln(3S,4R-Me2) = C[C@H]([C@H](N)C(=O)O)[C@@H](C)C(N)=O; dTyr(βR-OMe) = CO[C@H](c1ccc(O)cc1)[C@@H](N)C(=O)O; Pip(4S-Cl) = O=C(O)[C@@H]1C[C@@H](Cl)CCN1; X1 = CCC(C)/C=C(C)/C=C\C(O)C(C)(O)C(=O)*; Abu(3R-NH2) = C[C@@H](N)[C@H](N)C(=O)O; NMeT = CN[C@H](C(=O)O)[C@@H](C)O Some results are limits rather than exact numbers.

The test system of data set [1] is Candida albicans. Briefly: Antifungal activity against Candida albicans ATCC 90027 at 5 ug per disk after 18 hrs by disk diffusion method. The note with it: ATCC 90027, 18 h, read-out: IZ. The format is functional. Put shortly: (§1)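 Modified disk diffusion. Bacteria: 500 µL of 24 h culture in 100 mL Antibiotic Medium 2 with 1% agar at 55 °C; C. albicans in Sabouraud dextrose agar at 55 °C. 10 mL seeded agar poured per dish, cooled 1 h. Compounds applied at 1–25 µg; zones of inhibition measured after 18 h at 37 °C.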
In general terms: Agar diffusion results depend on both activity and mobility in agar.

Data set [2] has as its system Pseudomonas aeruginosa. Description: Antimicrobial activity against Pseudomonas aeruginosa ATCC 15442 at 25 ug per disk after 18 hrs by disk diffusion method. The format is functional, organism-based. An outline of the steps:
as §1

In data set [3] the test system is Staphylococcus aureus. Description: Antimicrobial activity against Staphylococcus aureus ATCC 25923 at 25 ug per disk after 18 hrs by disk diffusion method. The format is functional, organism-based. An outline of the steps:
as §1

Data set [4] relates to Human immunodeficiency virus 1. Briefly: Inhibition of HIV LAV in BSC1 cells after 2.5 hrs by cell fusion assay. The format is functional, organism-based. The note with it: Human immunodeficiency virus 1, LAV, BSC-1, 2.5 h.
The subject of data set [5] is Human immunodeficiency virus 1. Briefly: Inhibition of HIV HXB2 in TZM-bl cells after 48 hrs by neutralization assay. The format is functional, organism-based. Particulars: Human immunodeficiency virus 1, HXB2, TZM-bl. An outline of the steps:
(§2)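 Env-pseudotyped viral particles (HXB2, CXCR4-using; SF162, CCR5-using) added with varying inhibitor concentrations (in H2O or 20% EtOH in H2O) to TZM-bl cells (CD4, CXCR4, CCR5) after overnight plating at 37 °C. Luciferase luminescence (RLU) read after 48 h at 37 °C. Duplicate or triplicate, on at least two different days.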

The subject of data set [6] is Bacillus subtilis. Description: Antimicrobial activity against Bacillus subtilis ATCC 49343 at 5 ug per disk after 18 hrs by disk diffusion method. The format is functional, organism-based. Put shortly: as §1
For data set [7], the system named is HCT-116. Briefly: Cytotoxicity against human HCT116 cells by MTT assay. The format is functional, cell-based. Put shortly: (§3)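 MTT kit assay. Cells seeded at 2 × 10^4/well, adhered 18 h, then exposed for 3 h (fusion-assay conditions) or 24 h (neutralization-assay conditions). Medium then replaced or diluted 3-fold with fresh growth medium, followed by 72 h further culture. Viability read at A570 after MTT.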

Data set [8] concerns Human immunodeficiency virus 1. Description: Inhibition of HIV SF162 in TZM-bl cells after 48 hrs by neutralization assay. The format is functional, organism-based. Particulars: Human immunodeficiency virus 1, SF162, TZM-bl. Put shortly: as §2
A short description of data set [9]: Cytotoxicity against human TZM-bl cells after 24 hrs by MTT assay. The format is functional, cell-based. An outline of the steps:
as §3
Background: Tetrazolium dyes change colour on reduction, which living cells bring about.

Data set [10] in a line: Cytotoxicity against african green monkey BSC1 cells after 3 hrs by MTT assay. Particulars: chlorocebus aethiops, bsc-1, 3 h. The format is cell-based. An outline of the steps: as §3
The subject of data set [11] is Escherichia coli. Description: Antimicrobial activity against Escherichia coli ATCC 8739 at 25 ug per disk after 18 hrs by disk diffusion method. The format is functional, organism-based. Put shortly: as §1
The test system of data set [12] is Bacillus subtilis. Briefly: Antimicrobial activity against Bacillus subtilis ATCC 49343 at 1 ug per disk after 18 hrs by disk diffusion method. The format is functional. The note with it: ATCC 49343, 18 h, read-out: IZ. An outline of the steps:
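Modified disk diffusion: 24 h bacterial culture seeded (500 µL per 100 mL) into Antibiotic Medium 2 with 1% agar at 55 °C, 10 mL poured into square dishes, cooled 1 h. Compound applied to disks (1–25 µg range tested); chloramphenicol 10 µg disk as control. Incubated 37 °C, 18 h; inhibition zone diameters measured.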

For orientation: pIC50 means the IC50 on a negative log10 scale, so that one unit is a factor of ten. Take `CCC(C)/C=C(C)/C=C\C(O)C(C)(O)C(=O)NCC(=O)N[C@H](C(=O)N[C@H](C(=O)N[C@H](C(=O)N[C@H]1C(=O)N[C@H](COC)C(=O)NCC(=O)N[C@@H](C)C(=O)N(C)[C@@H]([C@@H](C)O)C(=O)N[C@H]([C@H](OC)c2ccc(O[C@@H]3O[C@@H](C)[C@H](O)[C@@H](O)[C@H]3O)cc2)C(=O)N2CC[C@H](Cl)C[C@H]2C(=O)O[C@@H]1C(C)C)[C@@H](C)[C@@H](C)C(N)=O)[C@@H](C)N)[C@@H](C)O` (stereo not given in full) [MIRABAMIDE A]: in [1], the zone of inhibition at 5 µg/disc amounted to 9 mm. The outcome in data set [2], in [3] and in data set [11] was inactive. The pIC50 in data set [4] was 7.39; in data set [5], 6.85; in [7], 5.65; in [8] it was 6.40; in [9] it was 5.74. Also, in data set [6], the result was Active. Also, in [10], the Activity result is listed as “Non-toxic”.

For `C/C=C(\NC(=O)[C@@H](NC(=O)CNC(=O)C(C)(O)C(O)/C=C\C(C)=C\C(C)CC)[C@@H](C)O)C(=O)N[C@H](C(=O)N[C@H]1C(=O)N[C@H](COC)C(=O)NCC(=O)N[C@@H](C)C(=O)N(C)[C@@H]([C@@H](C)O)C(=O)N[C@H]([C@H](OC)c2ccc(O[C@@H]3O[C@@H](C)[C@H](O)[C@@H](O)[C@H]3O)cc2)C(=O)N2CC[C@H](Cl)C[C@H]2C(=O)O[C@@H]1C(C)C)[C@@H](C)[C@@H](C)C(N)=O` (stereo not given in full) [MIRABAMIDE B], in data set [1], the zone of inhibition at 5 µg/disc stood at 9 mm. Moreover, the result in data set [2], in [3] and in data set [11] was inactive. For the same compound, the pIC50 in data set [4] is < 5.00; in data set [5], < 4.30; in data set [8], < 4.30. In [6], the outcome was Active. Besides, in data set [10], the Activity entry was “Non-toxic”.

Turning to `CCC(C)/C=C(C)/C=C\C(O)C(C)(O)C(=O)NCC(=O)N[C@H](C(=O)N[C@H](C(=O)N[C@H](C(=O)N[C@H]1C(=O)N[C@H](COC)C(=O)NCC(=O)N[C@@H](C)C(=O)N(C)[C@@H]([C@@H](C)O)C(=O)N[C@H]([C@H](OC)c2ccc(O)cc2)C(=O)N2CC[C@H](Cl)C[C@H]2C(=O)O[C@@H]1C(C)C)[C@@H](C)[C@@H](C)C(N)=O)[C@@H](C)N)[C@@H](C)O` (stereo partly drawn) [MIRABAMIDE C] (X1-GT[Abu(3R-NH2)][Gln(3S,4R-Me2)][dLeu(3R-OH)][dS](Me)GA[NMeT][dTyr(βR-OMe)][Pip(4S-Cl)]; ester 5-C), the zone of inhibition at 5 µg/disc in data set [1] is 9 mm. Also, the outcome in data set [2], in [3] and in [11] was inactive. In addition, in data set [12], the zone of inhibition at 1 µg/disc amounted to 9 mm. Also, the pIC50 is 5.89 in data set [4], 6.84 in [5], 6.00 in [8] and 5.66 in data set [9]. For the same compound, the Activity result in data set [10] is reported as “Non-toxic”.

Consider `CCC(C)/C=C(C)/C=C\C(O)C(C)(O)C(=O)NCC(=O)N[C@H](C(=O)N[C@H](C(=O)N[C@H](C(=O)N[C@H]1C(=O)N[C@H](COC)C(=O)NCC(=O)N[C@@H](C)C(=O)N(C)[C@@H]([C@@H](C)O)C(=O)N[C@H]([C@H](OC)c2ccc(O[C@@H]3O[C@@H](C)[C@H](O)[C@@H](O)[C@H]3O)cc2)C(=O)N2CCCC[C@H]2C(=O)O[C@@H]1C(C)C)[C@@H](C)[C@@H](C)C(N)=O)[C@@H](C)N)[C@@H](C)O` (stereo not given in full) [MIRABAMIDE D], for which the outcome in [2], in data set [3] and in [11] was inactive. The zone of inhibition at 1 µg/disc in [12] is 9 mm. Moreover, the pIC50 in data set [4] was 5.41; in data set [5] it was 6.72; in data set [8] it was 5.88; in data set [9] it was 5.41. In data set [10], the Activity result is “Non-toxic”.

As to `CCC(C)/C=C(C)/C=C\C(O)C(C)(O)C(=O)NCC(=O)N[C@H](C(=O)N[C@H](C(=O)N[C@H](C(=O)N[C@H]1C(=O)N[C@H](COC)C(=O)NCC(=O)N[C@@H](C)C(=O)N(C)[C@@H]([C@@H](C)O)C(=O)N[C@H]([C@H](OC)c2ccc(O)cc2)C(=O)N2CCCC[C@H]2C(=O)O[C@@H]1C(C)C)[C@@H](C)[C@@H](C)C(N)=O)[C@@H](C)N)[C@@H](C)O` (stereo not given in full) [PAPUAMIDE A], the outcome in data set [2], in data set [3] and in [11] was inactive. The values for the pIC50 in data set [4] and in data set [7] were 7.14 and 5.46, respectively. The Activity result in [10] is recorded as “Non-toxic”.
